In brackets after ≈: the same amount, converted by molar mass. Activity calls are given as the source filed them. The calls are words filed in the database; no cut-off is given here.
Assays:
Human alphaherpesvirus 1 [1] = experiment: Antiviral activity against Human herpesvirus 1 infected in african green monkey Vero cells assessed as maximal nontoxic dose caused highest viral reduction factor after 36 hrs by end point titration method; format: functional
In short: (§1)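 HSV-1 stock was grown in HeLa cells. Two-fold compound dilutions were premixed with one infectious dose of virus for 0.5 h at 37 °C, then added to confluent HeLa or Vero monolayers for 36 h at 37 °C in 5% CO2. End-point titration gave the reduction factor, virus titer without compound over titer with compound, at the maximal nontoxic dose. Acyclovir and heparin were the controls.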

Human alphaherpesvirus 1 [2] = experiment: Antiviral activity against Human herpesvirus 1 infected in african green monkey Vero cells assessed as ratio of viral titer in absence of drug over viral titer in presence of drug after 36 hrs by end point titration method; format: functional; in short: as §1
[3] = Cytotoxicity against african green monkey Vero cells assessed as minimal toxic dosed detached 100% of the cell monolayer; conditions: chlorocebus sabaeus, read-out: CC100
Jurkat = experiment: Cytotoxicity against human Jurkat cells after 48 hrs by MTT assay; format: functional, cell-based
In short: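 Suspension Jurkat cells were seeded at 3.00×10^4 per well. Diluted compounds were added directly, with 0.05% DMSO, and incubated 48 h at 37 °C. Read-out was MTT. IC50 came from linear regression of dose-effect curves, at least four dilutions in quadruplicate, as mean ± S.E.M. Vincristine was the positive control.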

Pichia kudriavzevii = experiment: Antifungal activity against Candida krusei ATCC 6258 at <100 ug/ml after 24 hrs by AFST-EUCAST method; format: functional, organism-based
In short: (§2)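 EUCAST broth microdilution for fermentative yeasts. Seven serial dilutions were tested in duplicate at final concentrations of 100 to 2 µg/mL, with 0.05% DMSO. Inoculum was 0.5–2.5×10^5 CFU/mL. […] Amphotericin B and itraconazole served as controls (0.031–16 µg/mL). Triplicates were run in three separate assays; results are given as range and geometric mean.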

Vero [4] = experiment: Selectivity index, ratio of IC50 for african green monkey Vero cells to IC50 for human HeLa cells; format: functional
Vero [5] = experiment: Cytotoxicity against african green monkey Vero cells after 48 hrs by MTT assay; format: cell-based; conditions: Chlorocebus sabaeus
In short: (§3)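 HeLa and Vero monolayers were trypsinized, washed and seeded per well (HeLa 1.5×10^4; Vero 1.25×10^4). After 24 h, diluted compounds were added with 0.05% DMSO and incubated 48 h at 37 °C in 5% CO2. Read-out was MTT. IC50 came from linear regression of dose-effect curves, at least four dilutions in quadruplicate, as mean ± S.E.M. Vincristine was the positive control.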

Vero [6] = experiment: Selectivity index, ratio of IC50 for african green monkey Vero cells to IC50 for human Jurkat cells; format: functional
Human alphaherpesvirus 1 [7] = experiment: Antiviral activity against Human herpesvirus 1 infected in human HeLa cells assessed as maximal nontoxic dose caused highest viral reduction factor after 36 hrs by end point titration method; format: functional, organism-based
Candida albicans = experiment: Antifungal activity against Candida albicans ATCC 10231 at <100 ug/ml after 24 hrs by AFST-EUCAST method; format: functional, organism-based; in short: as §2
Human alphaherpesvirus 1 [8] = experiment: Antiviral activity against Human herpesvirus 1 infected in human HeLa cells assessed as ratio of viral titer in absence of drug over viral titer in presence of drug after 36 hrs by end point titration method; format: functional, organism-based
Aspergillus terreus = experiment: Antifungal activity against Aspergillus terreus after 24 hrs by AFST-EUCAST method; format: functional
HeLa = experiment: Cytotoxicity against human HeLa cells after 48 hrs by MTT assay; format: functional, cell-based; in short: as §3
Candida parapsilosis = experiment: Antifungal activity against Candida parapsilosis ATCC 22019 at <100 ug/ml after 24 hrs by AFST-EUCAST method; format: functional, organism-based; in short: as §2
[9] = Solubility in DMSO; format: physicochemical
[10] = Cytotoxicity against human HeLa cells assessed as minimal toxic dosed detached 100% of the cell monolayer; conditions: read-out: CC50
Candida tropicalis = experiment: Antifungal activity against Candida tropicalis CECT 11901 at <100 ug/ml after 24 hrs by AFST-EUCAST method; format: functional, organism-based; in short: as §2
Aspergillus fumigatus = experiment: Antifungal activity against Aspergillus fumigatus after 24 hrs by AFST-EUCAST method; format: functional
Aspergillus niger = experiment: Antifungal activity against Aspergillus niger after 24 hrs by AFST-EUCAST method; format: functional

Structure (SMILES) | Activity (Human alphaherpesvirus 1 [1]) [µg/mL] | Ratio (Human alphaherpesvirus 1 [2]) | MCC [3] [µg/mL] | IC50 (Jurkat) [µg/mL] | Activity (Pichia kudriavzevii) | Ratio IC50 (Vero [4]) | IC50 (Vero [5]) [µg/mL] | Ratio IC50 (Vero [6]) | Activity (Human alphaherpesvirus 1 [7]) | Activity (Candida albicans) | Activity (Human alphaherpesvirus 1 [8]) | MIC (Aspergillus terreus) [µg/mL] | IC50 (HeLa) [µg/mL] | Activity (Candida parapsilosis) | solubility [9] | MCC [10] [µM] | Activity (Candida tropicalis) | MIC (Aspergillus fumigatus) [µg/mL] | MIC (Aspergillus niger) [µg/mL]
Nc1nc2c(ncn2COCCO)c(=O)[nH]1 [ACYCLOVIR] | 6 | 1000 | > 600 | – | – | – | – | – | – | – | – | – | – | – | – | – | – | – | –
CC(C)c1ccc2c(c1)CC[C@H]1[C@](C)(C(=O)O)CCC[C@]21C [DEHYDROABIETIC ACID] | – | – | > 50 | 28 (≈ 93.2 µM) | inactive | 0.9 | 91 (≈ 303 µM) | 3.2 | inactive | inactive | inactive | 39.7 (≈ 132 µM) | 101 (≈ 336 µM) | inactive | – | – | – | – | –
CC(C)c1ccc2c(c1)CC[C@H]1[C@](C)(COC(=O)c3cccnc3)CCC[C@]21C [DEHYDROABIETINOLNICOTINATE] | – | – | – | – | – | – | – | – | – | – | – | – | – | – | Insoluble | – | – | – | –
COC(=O)[C@]1(C)CCC[C@@]2(C)[C@H]1CC=C1C=C(C(C)C)CC[C@@H]12 [METHYL ABIETATE] | – | – | – | – | – | – | – | – | Active | – | inactive | – | – | – | – | 11 | – | – | –
CC(C)c1ccc2c(c1)CC[C@H]1[C@](C)(COC(=O)c3ccccc3)CCC[C@]21C [DEHYDROABIETINOLBENZOATE] | 50 | 3.16 | > 50 | 57 (≈ 146 µM) | inactive | – | ≥ 200 | >3.5 | inactive | inactive | inactive | – | ≥ 200 | inactive | – | – | – | – | –
CC(C)c1ccc2c(c1)CC[C@H]1[C@](C)(CO)CCC[C@]21C [POMIFERIN A] | – | – | 50 | 9.7 (≈ 33.9 µM) | inactive | 2.9 | 38 (≈ 133 µM) | 3.9 | inactive | inactive | inactive | – | 13 (≈ 45.4 µM) | inactive | – | – | inactive | – | –
CC(C)c1ccc2c(c1)C(=O)C[C@H]1[C@](C)(CO)CCC[C@]21C | – | – | 25 | 17 (≈ 56.6 µM) | inactive | 0.9 | 27 (≈ 89.9 µM) | 1.6 | inactive | inactive | inactive | – | 30 (≈ 99.9 µM) | inactive | – | – | inactive | – | –
CC(C)c1ccc2c(c1)CC[C@H]1[C@](C)(C=O)CCC[C@]21C [DEHYDROABIETINAL] | – | – | 50 | 17 (≈ 59.8 µM) | inactive | 1.3 | 32 (≈ 113 µM) | 1.9 | inactive | inactive | inactive | – | 24 (≈ 84.4 µM) | inactive | – | – | inactive | – | –
CC(C)c1ccc2c(c1)[C@H](O)C[C@H]1[C@](C)(C=O)CCC[C@]21C | – | – | – | 12 (≈ 39.9 µM) | inactive | 1.6 | 36 (≈ 120 µM) | 3 | inactive | inactive | inactive | – | 23 (≈ 76.6 µM) | inactive | – | – | inactive | – | –
CC(=O)OC[C@]1(C)CCC[C@]2(C)c3ccc(C(C)C)cc3CC[C@@H]12 [DEHYDROABIETINOL ACETATE] | 25 | 10 | > 50 | 22 | inactive | 3.4 | 95 | 4.3 | inactive | inactive | inactive | – | 28 | inactive | – | – | inactive | – | –
CC(C)c1ccc2c(c1)[C@H](O)C[C@H]1[C@](C)(CO)CCC[C@]21C | – | – | 25 | 12 (≈ 39.7 µM) | inactive | 1.5 | 30 (≈ 99.2 µM) | 2.5 | inactive | inactive | inactive | – | 20 (≈ 66.1 µM) | inactive | – | – | inactive | 50 (≈ 165 µM) | 63 (≈ 208 µM)
CC(C)C1=CC2=CC[C@@H]3[C@](C)(CCC[C@@]3(C)C(=O)O)[C@H]2CC1 | – | – | – | – | – | – | – | – | inactive | – | inactive | – | – | – | – | – | – | – | –
COC(=O)[C@]1(C)CCC[C@]2(C)c3ccc(C(C)C)cc3CC[C@@H]12 [METHYL DEHYDROABIETATE] | – | – | > 50 | 21 (≈ 66.8 µM) | inactive | 1.3 | 36 (≈ 114 µM) | 1.7 | inactive | inactive | inactive | – | 28 (≈ 89 µM) | inactive | – | – | inactive | – | –

Reference: ChEMBL document CHEMBL1153719, “Synthesis and biological evaluation of dehydroabietic acid derivatives” (Eur J Med Chem, 2010)
